From ChEMBL document CHEMBL3797186, “Single Residue Substitutions That Confer Voltage-Gated Sodium Ion Channel Subtype Selectivity in the NaV1.7 Inhibitory Peptide GpTx-1” (J Med Chem, 2016)
Positions of bridges follow the written chain, without caps; N, C: chain ends. Residues, ends and D or L forms follow the SMILES beside them.

Target: Sodium channel protein type 5 subunit alpha (Homo sapiens, UniProt Q14524)
Assay: Inhibition of human Nav1.5 expressed in HEK293 cells assessed as inward peak current by ion-works quattro patch clamp electrophysiology method
Format: cell-based
Summary of the method: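 Stable HEK293 line expressing human NaV1.5, recorded by population patch clamp on the IonWorks Quattro.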

Sodium channel protein type 5 subunit alpha, sequence (Q14524 whole entry): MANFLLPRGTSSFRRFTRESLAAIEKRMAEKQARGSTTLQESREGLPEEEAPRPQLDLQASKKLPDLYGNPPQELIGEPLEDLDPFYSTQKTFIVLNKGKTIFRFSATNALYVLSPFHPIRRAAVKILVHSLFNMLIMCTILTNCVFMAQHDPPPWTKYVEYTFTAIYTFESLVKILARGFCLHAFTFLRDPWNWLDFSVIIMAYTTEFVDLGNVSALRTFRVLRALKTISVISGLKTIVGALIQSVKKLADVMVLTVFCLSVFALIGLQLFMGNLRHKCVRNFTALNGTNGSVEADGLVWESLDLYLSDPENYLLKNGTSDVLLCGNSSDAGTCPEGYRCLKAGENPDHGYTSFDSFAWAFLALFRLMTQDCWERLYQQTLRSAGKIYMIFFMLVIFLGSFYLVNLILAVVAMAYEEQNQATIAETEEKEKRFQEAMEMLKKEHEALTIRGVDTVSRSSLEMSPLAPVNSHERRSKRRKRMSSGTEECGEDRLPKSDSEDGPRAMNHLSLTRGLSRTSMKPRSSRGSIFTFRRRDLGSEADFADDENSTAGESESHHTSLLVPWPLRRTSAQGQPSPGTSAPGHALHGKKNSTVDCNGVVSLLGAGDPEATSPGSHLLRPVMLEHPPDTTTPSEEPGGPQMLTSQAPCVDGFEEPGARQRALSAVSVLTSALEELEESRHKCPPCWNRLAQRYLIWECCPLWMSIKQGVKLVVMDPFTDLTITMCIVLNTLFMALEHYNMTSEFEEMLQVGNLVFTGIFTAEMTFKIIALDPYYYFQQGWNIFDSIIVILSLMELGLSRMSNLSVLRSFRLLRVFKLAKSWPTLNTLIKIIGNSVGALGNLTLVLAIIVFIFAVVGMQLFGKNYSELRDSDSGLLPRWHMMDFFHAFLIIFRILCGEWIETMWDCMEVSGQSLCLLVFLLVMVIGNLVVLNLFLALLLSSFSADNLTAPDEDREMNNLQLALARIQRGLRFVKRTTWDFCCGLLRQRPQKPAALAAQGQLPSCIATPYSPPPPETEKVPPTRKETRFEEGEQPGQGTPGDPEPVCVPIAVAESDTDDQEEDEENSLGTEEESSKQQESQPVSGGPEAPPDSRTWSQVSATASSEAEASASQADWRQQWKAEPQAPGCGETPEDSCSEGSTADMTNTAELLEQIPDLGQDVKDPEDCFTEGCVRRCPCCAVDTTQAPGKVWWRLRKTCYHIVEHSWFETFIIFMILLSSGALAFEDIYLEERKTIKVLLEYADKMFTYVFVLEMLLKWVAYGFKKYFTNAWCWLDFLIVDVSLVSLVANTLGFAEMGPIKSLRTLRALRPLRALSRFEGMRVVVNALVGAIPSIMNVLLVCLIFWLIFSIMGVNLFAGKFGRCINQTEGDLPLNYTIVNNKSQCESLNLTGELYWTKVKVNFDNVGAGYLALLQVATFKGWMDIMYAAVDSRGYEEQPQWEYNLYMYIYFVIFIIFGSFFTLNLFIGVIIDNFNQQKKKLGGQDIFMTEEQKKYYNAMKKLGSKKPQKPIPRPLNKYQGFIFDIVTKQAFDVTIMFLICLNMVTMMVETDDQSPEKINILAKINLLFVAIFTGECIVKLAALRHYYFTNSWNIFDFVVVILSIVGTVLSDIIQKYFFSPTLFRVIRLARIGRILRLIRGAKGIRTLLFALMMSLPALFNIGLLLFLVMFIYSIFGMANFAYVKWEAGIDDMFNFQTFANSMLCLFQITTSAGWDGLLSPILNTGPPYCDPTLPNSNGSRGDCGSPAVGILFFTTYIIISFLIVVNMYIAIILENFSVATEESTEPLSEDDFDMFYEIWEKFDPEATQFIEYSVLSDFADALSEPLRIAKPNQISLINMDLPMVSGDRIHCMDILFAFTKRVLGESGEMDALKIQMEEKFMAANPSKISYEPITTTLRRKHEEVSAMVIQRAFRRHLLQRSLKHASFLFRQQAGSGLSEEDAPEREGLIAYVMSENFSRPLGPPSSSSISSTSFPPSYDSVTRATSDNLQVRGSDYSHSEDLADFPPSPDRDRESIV

Compared with `CC[C@H](C)[C@@H]1NC(=O)[C@@H]2CSSC[C@@H]3NC(=O)[C@H](C(C)C)NC(=O)[C@H](CC(C)C)NC(=O)[C@H](CC(N)=O)NC(=O)[C@@H]4CCCN4C(=O)[C@H](CCCNC(=N)N)NC(=O)[C@H](CSSC[C@H](NC(=O)[C@@H](N)CC(=O)O)C(=O)N[C@@H](CC(C)C)C(=O)NCC(=O)N[C@@H](Cc4ccccc4)C(=O)N[C@@H](Cc4cccc5ccccc45)C(=O)N[C@@H](CCCNC(=N)N)C(=O)N[C@@H](CCCCN)C(=O)N2)NC(=O)[C@H](CSSC[C@@H](C(=O)N[C@@H](CCCCN)C(=O)N[C@@H](Cc2ccc(O)cc2)C(=O)N[C@H](C(=O)N[C@@H](Cc2ccccc2)C(N)=O)C(C)C)NC(=O)[C@H](Cc2c[nH]c4ccccc24)NC(=O)[C@H](CCCCN)NC(=O)[C@H](Cc2cnc[nH]2)NC(=O)[C@H]([C@@H](C)O)NC(=O)[C@H](CCCNC(=N)N)NC(=O)[C@H](CO)NC3=O)NC(=O)[C@H](CCCCN)NC(=O)[C@H](CC(=O)O)NC(=O)[C@H](CC(N)=O)NC(=O)[C@H](CC(=O)O)NC(=O)[C@@H]2CCCN2C1=O`, `CC[C@H](C)[C@@H]1NC(=O)[C@@H]2CSSC[C@@H]3NC(=O)[C@H](C(C)C)NC(=O)[C@H](CC(C)C)NC(=O)[C@H](CC(N)=O)NC(=O)[C@@H]4CCCN4C(=O)[C@H](CCCNC(=N)N)NC(=O)[C@H](CSSC[C@H](NC(=O)[C@@H](N)CCC(=O)O)C(=O)N[C@@H](CC(C)C)C(=O)NCC(=O)N[C@@H](Cc4ccccc4)C(=O)N[C@@H](CCSC)C(=O)N[C@@H](CCCNC(=N)N)C(=O)N[C@@H](CCCCN)C(=O)N2)NC(=O)[C@H](CSSC[C@@H](C(=O)N[C@@H](CCCCN)C(=O)N[C@@H](Cc2ccc(O)cc2)C(=O)N[C@H](C(=O)N[C@@H](Cc2ccccc2)C(N)=O)C(C)C)NC(=O)[C@H](Cc2c[nH]c4ccccc24)NC(=O)[C@H](CCCCN)NC(=O)[C@H](Cc2cnc[nH]2)NC(=O)[C@H]([C@@H](C)O)NC(=O)[C@H](CCCNC(=N)N)NC(=O)[C@H](CO)NC3=O)NC(=O)[C@H](CCCCN)NC(=O)[C@H](CC(=O)O)NC(=O)[C@H](CC(N)=O)NC(=O)[C@H](CC(=O)O)NC(=O)[C@@H]2CCCN2C1=O` (H-ECLGFMRKCIPDNDKCCRPNLVCSRTHKWCKYVF-NH2; disulfide 2-17, 9-23, 16-30) is higher in IC50: 2.3 µM for the first, greater than 5 µM for the second. The first is the more potent here.

`CSCC[C@@H]1NC(=O)[C@H](Cc2ccccc2)NC(=O)CNC(=O)[C@H](CC(C)C)NC(=O)[C@@H](NC(=O)[C@@H](N)CC(=O)O)CSSC[C@@H]2NC(=O)[C@@H]3CSSC[C@@H](C(=O)N[C@@H](CCCCN)C(=O)N[C@@H](Cc4ccc(O)cc4)C(=O)N[C@H](C(=O)N[C@@H](Cc4ccccc4)C(N)=O)C(C)C)NC(=O)[C@H](Cc4c[nH]c5ccccc45)NC(=O)[C@H](CCCCN)NC(=O)[C@H](Cc4cnc[nH]4)NC(=O)[C@H]([C@@H](C)O)NC(=O)[C@H](CCCNC(=N)N)NC(=O)[C@H](CO)NC(=O)[C@H](CSSC[C@H](NC(=O)[C@H](CCCCN)NC(=O)[C@H](CCCNC(=N)N)NC1=O)C(=O)N[C@@H](CO)C(=O)N1CCC[C@H]1C(=O)N[C@@H](CC(=O)O)C(=O)N[C@@H](CC(N)=O)C(=O)N[C@@H](CC(=O)O)C(=O)N[C@@H](CCCCN)C(=O)N3)NC(=O)[C@H](C(C)C)NC(=O)[C@H](CC(C)C)NC(=O)[C@H](CC(N)=O)NC(=O)[C@@H]1CCCN1C(=O)[C@H](CCCNC(=N)N)NC2=O` (H-DCLGFMRKCSPDNDKCCRPNLVCSRTHKWCKYVF-NH2; disulfide 2-17, 9-23, 16-30) and `CSCC[C@@H]1NC(=O)[C@H](Cc2ccccc2)NC(=O)CNC(=O)[C@H](CC(C)C)NC(=O)[C@@H](NC(=O)[C@@H](N)CC(=O)O)CSSC[C@@H]2NC(=O)[C@@H]3CSSC[C@@H](C(=O)N[C@@H](CCCCN)C(=O)N[C@@H](Cc4ccc(O)cc4)C(=O)N[C@H](C(=O)N[C@@H](Cc4ccccc4)C(N)=O)C(C)C)NC(=O)[C@H](Cc4c[nH]c5ccccc45)NC(=O)[C@H](CCCCN)NC(=O)[C@H](Cc4cnc[nH]4)NC(=O)[C@H]([C@@H](C)O)NC(=O)[C@H](CCCNC(=N)N)NC(=O)[C@H](CO)NC(=O)[C@H](CSSC[C@H](NC(=O)[C@H](CCCCN)NC(=O)[C@H](CCCNC(=N)N)NC1=O)C(=O)N[C@@H](Cc1ccccn1)C(=O)N1CCC[C@H]1C(=O)N[C@@H](CC(=O)O)C(=O)N[C@@H](CC(N)=O)C(=O)N[C@@H](CC(=O)O)C(=O)N[C@@H](CCCCN)C(=O)N3)NC(=O)[C@H](C(C)C)NC(=O)[C@H](CC(C)C)NC(=O)[C@H](CC(N)=O)NC(=O)[C@@H]1CCCN1C(=O)[C@H](CCCNC(=N)N)NC2=O` cannot be ordered by IC50: greater than 2.7 µM for the first, greater than 5 µM for the second.

`CC[C@H](C)[C@@H]1NC(=O)[C@@H]2CSSC[C@@H]3NC(=O)[C@H](C(C)C)NC(=O)[C@H](CC(C)C)NC(=O)[C@H](CC(N)=O)NC(=O)[C@@H]4CCCN4C(=O)[C@H](CCCNC(=N)N)NC(=O)[C@H](CSSC[C@H](NC(=O)[C@@H](N)CC(=O)O)C(=O)N[C@@H](CC(C)C)C(=O)NCC(=O)N[C@@H](Cc4ccccc4)C(=O)N[C@@H](CCSC)C(=O)N[C@@H](CCCNC(=N)N)C(=O)N[C@@H](CCC(=O)O)C(=O)N2)NC(=O)[C@H](CSSC[C@@H](C(=O)N[C@@H](CCCCN)C(=O)N[C@@H](Cc2ccc(O)cc2)C(=O)N[C@H](C(=O)N[C@@H](Cc2ccccc2)C(N)=O)C(C)C)NC(=O)[C@H](Cc2c[nH]c4ccccc24)NC(=O)[C@H](CCCCN)NC(=O)[C@H](Cc2cnc[nH]2)NC(=O)[C@H]([C@@H](C)O)NC(=O)[C@H](CCCNC(=N)N)NC(=O)[C@H](CO)NC3=O)NC(=O)[C@H](CCCCN)NC(=O)[C@H](CC(=O)O)NC(=O)[C@H](CC(N)=O)NC(=O)[C@H](CC(=O)O)NC(=O)[C@@H]2CCCN2C1=O` (H-DCLGFMRECIPDNDKCCRPNLVCSRTHKWCKYVF-NH2; disulfide 2-17, 9-23, 16-30) and `CC[C@H](C)[C@@H]1NC(=O)[C@@H]2CSSC[C@@H]3NC(=O)[C@H](C(C)C)NC(=O)[C@H](CC(C)C)NC(=O)[C@H](CC(N)=O)NC(=O)[C@@H]4CCCN4C(=O)[C@H](CCCNC(=N)N)NC(=O)[C@H](CSSC[C@H](NC(=O)[C@@H](N)CC(=O)O)C(=O)N[C@@H](CC(C)C)C(=O)N[C@@H](CCC(=O)O)C(=O)N[C@@H](Cc4ccccc4)C(=O)N[C@@H](CCSC)C(=O)N[C@@H](CCCNC(=N)N)C(=O)N[C@@H](CCCCN)C(=O)N2)NC(=O)[C@H](CSSC[C@@H](C(=O)N[C@@H](CCCCN)C(=O)N[C@@H](Cc2ccc(O)cc2)C(=O)N[C@H](C(=O)N[C@@H](Cc2ccccc2)C(N)=O)C(C)C)NC(=O)[C@H](Cc2c[nH]c4ccccc24)NC(=O)[C@H](CCCCN)NC(=O)[C@H](Cc2cnc[nH]2)NC(=O)[C@H]([C@@H](C)O)NC(=O)[C@H](CCCNC(=N)N)NC(=O)[C@H](CO)NC3=O)NC(=O)[C@H](CCCCN)NC(=O)[C@H](CC(=O)O)NC(=O)[C@H](CC(N)=O)NC(=O)[C@H](CC(=O)O)NC(=O)[C@@H]2CCCN2C1=O` (H-DCLEFMRKCIPDNDKCCRPNLVCSRTHKWCKYVF-NH2; disulfide 2-17, 9-23, 16-30) cannot be ordered by IC50: greater than 5 µM for the first, greater than 5 µM for the second.

`CC[C@H](C)[C@@H]1NC(=O)[C@@H]2CSSC[C@@H]3NC(=O)[C@H](C(C)C)NC(=O)[C@H](CC(C)C)NC(=O)[C@H](CC(N)=O)NC(=O)[C@@H]4CCCN4C(=O)[C@H](CCCNC(=N)N)NC(=O)[C@H](CSSC[C@H](NC(=O)[C@H](CC(=O)O)NC(=O)[C@@H](N)CCCNC(=N)N)C(=O)N[C@@H](CC(C)C)C(=O)NCC(=O)N[C@@H](Cc4ccccc4)C(=O)N[C@@H](CCSC)C(=O)N[C@@H](CCCNC(=N)N)C(=O)N[C@@H](CCCCN)C(=O)N2)NC(=O)[C@H](CSSC[C@@H](C(=O)N[C@@H](CCCCN)C(=O)N[C@@H](Cc2ccc(O)cc2)C(=O)N[C@H](C(=O)N[C@@H](Cc2ccccc2)C(N)=O)C(C)C)NC(=O)[C@H](Cc2c[nH]c4ccccc24)NC(=O)[C@H](CCCCN)NC(=O)[C@H](Cc2cnc[nH]2)NC(=O)[C@H]([C@@H](C)O)NC(=O)[C@H](CCCNC(=N)N)NC(=O)[C@H](CO)NC3=O)NC(=O)[C@H](CCCCN)NC(=O)[C@H](CC(=O)O)NC(=O)[C@H](CC(N)=O)NC(=O)[C@H](CC(=O)O)NC(=O)[C@@H]2CCCN2C1=O` and `CC[C@H](C)[C@@H]1NC(=O)[C@@H]2CSSC[C@@H]3NC(=O)[C@H](C(C)C)NC(=O)[C@H](CC(C)C)NC(=O)[C@H](CC(N)=O)NC(=O)[C@H](CCCNC(=N)N)NC(=O)[C@H](CCCNC(=N)N)NC(=O)[C@H](CSSC[C@H](NC(=O)[C@@H](N)CC(=O)O)C(=O)N[C@@H](CC(C)C)C(=O)NCC(=O)N[C@@H](Cc4ccccc4)C(=O)N[C@@H](CCSC)C(=O)N[C@@H](CCCNC(=N)N)C(=O)N[C@@H](CCCCN)C(=O)N2)NC(=O)[C@H](CSSC[C@@H](C(=O)N[C@@H](CCCCN)C(=O)N[C@@H](Cc2ccc(O)cc2)C(=O)N[C@H](C(=O)N[C@@H](Cc2ccccc2)C(N)=O)C(C)C)NC(=O)[C@H](Cc2c[nH]c4ccccc24)NC(=O)[C@H](CCCCN)NC(=O)[C@H](Cc2cnc[nH]2)NC(=O)[C@H]([C@@H](C)O)NC(=O)[C@H](CCCNC(=N)N)NC(=O)[C@H](CO)NC3=O)NC(=O)[C@H](CCCCN)NC(=O)[C@H](CC(=O)O)NC(=O)[C@H](CC(N)=O)NC(=O)[C@H](CC(=O)O)NC(=O)[C@@H]2CCCN2C1=O` (H-DCLGFMRKCIPDNDKCCRRNLVCSRTHKWCKYVF-NH2; disulfide 2-17, 9-23, 16-30) cannot be ordered by IC50: greater than 5 µM for the first, greater than 5 µM for the second.

`CSCC[C@@H]1NC(=O)[C@H](Cc2ccccc2)NC(=O)CNC(=O)[C@H](CC(C)C)NC(=O)[C@@H](NC(=O)[C@@H](N)CC(=O)O)CSSC[C@@H]2NC(=O)[C@@H]3CSSC[C@@H](C(=O)N[C@@H](CCCCN)C(=O)N[C@@H](Cc4ccc(O)cc4)C(=O)N[C@H](C(=O)N[C@@H](Cc4ccccc4)C(N)=O)C(C)C)NC(=O)[C@H](Cc4c[nH]c5ccccc45)NC(=O)[C@H](CCCCN)NC(=O)[C@H](Cc4cnc[nH]4)NC(=O)[C@H]([C@@H](C)O)NC(=O)[C@H](CCCNC(=N)N)NC(=O)[C@H](CO)NC(=O)[C@H](CSSC[C@H](NC(=O)[C@H](CCCCN)NC(=O)[C@H](CCCNC(=N)N)NC1=O)C(=O)N[C@@H](Cc1ccc(C(=O)O)cc1)C(=O)N1CCC[C@H]1C(=O)N[C@@H](CC(=O)O)C(=O)N[C@@H](CC(N)=O)C(=O)N[C@@H](CC(=O)O)C(=O)N[C@@H](CCCCN)C(=O)N3)NC(=O)[C@H](C(C)C)NC(=O)[C@H](CC(C)C)NC(=O)[C@H](CC(N)=O)NC(=O)[C@@H]1CCCN1C(=O)[C@H](CCCNC(=N)N)NC2=O` showed an IC50 greater than 4.8 µM.
